Experimental findings from ChEMBL document CHEMBL4145497, “Discovery of 2-aminothiazolyl berberine derivatives as effectively antibacterial agents toward clinically drug-resistant Gram-negative Acinetobacter baumanii” (Eur J Med Chem, 2018) are described below.

The structures appear in SMILES notation. In brackets after ≈: the same amount, converted by molar mass.

One data set has as its system Bacillus subtilis. Briefly: Antibacterial activity against Bacillus subtilis ATCC 21216 after 18 to 24 hrs by CLSI two fold serial dilution method. It counts as functional.
The subject of a further data set is Aspergillus flavus. Briefly: Antifungal activity against Aspergillus flavus ATCC 204304 by CLSI two fold serial dilution method. It counts as functional.
The test system of another data set is Candida albicans. Briefly: Antifungal activity against Candida albicans ATCC 76615 by CLSI two fold serial dilution method. The class given is functional.
In a further data set the test system is Pichia norvegensis. Briefly: Antifungal activity against Candida mycoderma ATCC 96918 by CLSI two fold serial dilution method. The class given is functional.
Another data set has as its system Candida parapsilosis. Briefly: Antifungal activity against Candida parapsilosis ATCC 22019 by CLSI two fold serial dilution method. Particulars: Lodderomyces parapsilosis. The class given is functional.
The next data set has as its system Staphylococcus aureus. Briefly: Antibacterial activity against Staphylococcus aureus ATCC 25923 after 18 to 24 hrs by CLSI two fold serial dilution method. The class given is functional.
For a further data set, the system named is Cyberlindnera jadinii. Kind of data set: Antifungal activity against Candida utilis ATCC 9950 by CLSI two fold serial dilution method. It counts as functional. Particulars: Williopsis jadinii.
Another data set relates to Pseudomonas aeruginosa. Kind of data set: Antibacterial activity against Pseudomonas aeruginosa ATCC 27853 after 18 to 24 hrs by CLSI two fold serial dilution method. It counts as functional.
In the next data set the test system is Saccharomyces cerevisiae. Briefly: Antifungal activity against Saccharomyces cerevisiae ATCC 9763 by CLSI two fold serial dilution method. The class given is functional.
The nature of data set [1]: Aqueous solubility of the compound in phosphate buffer at pH 7.4 after 3 hrs by UV detection assay. It counts as physicochemical. The essentials:
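Water solubility measured at physiological pH, with berberine as the control.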

A further data set concerns Escherichia coli. Briefly: Antibacterial activity against Escherichia coli DH52 after 18 to 24 hrs by CLSI two fold serial dilution method. It counts as functional.
Another data set deals with Micrococcus luteus. Briefly: Antibacterial activity against Micrococcus luteus ATCC 4698 after 18 to 24 hrs by CLSI two fold serial dilution method. The class given is functional.

In general, MIC refers to the least concentration at which growth counts as inhibited. Lower therefore signals greater potency. A word on the solubility: it is the concentration that dissolves in the medium under given conditions. A high value points to much dissolved substance. With `COc1cc(/C=N/Nc2nccs2)c2c(c1OCc1ccc([N+](=O)[O-])cc1)CN1CCc3cc4c(cc3C1C2)OCO4` (centres undefined), the MIC amounted to 110 µM (≈ 64.4 µg/mL) with Bacillus subtilis; 870 µM (≈ 510 µg/mL) in the data set with Aspergillus flavus; 220 µM (≈ 129 µg/mL) with Candida albicans; 220 µM (≈ 129 µg/mL) in the data set on Pichia norvegensis; 7 µM (≈ 4.1 µg/mL) with Candida parapsilosis; 110 µM (≈ 64.4 µg/mL) in the data set on Staphylococcus aureus. In addition, the minimum inhibitory concentration (MIC) against Cyberlindnera jadinii is 440 µM (≈ 258 µg/mL); against Pseudomonas aeruginosa, 50 µM (≈ 29.3 µg/mL); against Saccharomyces cerevisiae, 440 µM (≈ 258 µg/mL); against Escherichia coli, 440 µM (≈ 258 µg/mL); against Micrococcus luteus it was 220 µM (≈ 129 µg/mL). This compound had a solubility at 3 h in [1] of 374 to 3190 µg/mL (≈ 0.639 to 5.45 mM).

For the compound `COc1cc(/C=N/Nc2nccs2)c2c(c1OCc1ccccc1)CN1CCc3cc4c(cc3C1C2)OCO4` (centres undefined), the MIC in the data set with Bacillus subtilis was determined as 470 µM (≈ 254 µg/mL); against Aspergillus flavus, 950 µM (≈ 514 µg/mL); against Candida albicans, 470 µM (≈ 254 µg/mL); against Pichia norvegensis, 60 µM (≈ 32.4 µg/mL); in the data set with Candida parapsilosis, 60 µM (≈ 32.4 µg/mL); against Staphylococcus aureus, 240 µM (≈ 130 µg/mL). Further, the MIC was found to be 470 µM (≈ 254 µg/mL) against Cyberlindnera jadinii; 240 µM (≈ 130 µg/mL) against Pseudomonas aeruginosa; 950 µM (≈ 514 µg/mL) against Saccharomyces cerevisiae; 950 µM (≈ 514 µg/mL) against Escherichia coli; 240 µM (≈ 130 µg/mL) with Micrococcus luteus. Further, in data set [1], the solubility at 3 h is 374 to 3190 µg/mL (≈ 0.692 to 5.9 mM).

As to `COc1cc(/C=N/Nc2nccs2)c2c(c1OCc1cccc(Cl)c1)CN1CCc3cc4c(cc3C1C2)OCO4` (centres undefined), the MIC in the data set on Bacillus subtilis amounted to 110 µM (≈ 63.3 µg/mL); in the data set on Aspergillus flavus it was 450 µM (≈ 259 µg/mL); against Candida albicans, 450 µM (≈ 259 µg/mL); with Pichia norvegensis, 220 µM (≈ 127 µg/mL); with Candida parapsilosis it was 60 µM (≈ 34.5 µg/mL); against Staphylococcus aureus it was 220 µM (≈ 127 µg/mL). Also, the MIC came to 450 µM (≈ 259 µg/mL) against Cyberlindnera jadinii; 220 µM (≈ 127 µg/mL) with Pseudomonas aeruginosa; 890 µM (≈ 512 µg/mL) against Saccharomyces cerevisiae; 890 µM (≈ 512 µg/mL) against Escherichia coli; 220 µM (≈ 127 µg/mL) against Micrococcus luteus. In data set [1], the solubility at 3 h lay within 374 to 3190 µg/mL (≈ 0.65 to 5.55 mM).

With `C=CCOc1c(OC)cc(/C=N/Nc2nccs2)c2c1CN1CCc3cc4c(cc3C1C2)OCO4` (centres undefined), the minimum inhibitory concentration (MIC) came out at 520 µM (≈ 255 µg/mL) in the data set on Bacillus subtilis; 260 µM (≈ 128 µg/mL) with Aspergillus flavus; 130 µM (≈ 63.8 µg/mL) against Candida albicans; 520 µM (≈ 255 µg/mL) in the data set with Pichia norvegensis; 70 µM (≈ 34.3 µg/mL) in the data set on Candida parapsilosis; 30 µM (≈ 14.7 µg/mL) in the data set with Staphylococcus aureus. Besides, the MIC with Cyberlindnera jadinii turned out to be 130 µM (≈ 63.8 µg/mL); against Pseudomonas aeruginosa it was 260 µM (≈ 128 µg/mL); in the data set on Saccharomyces cerevisiae, 1040 µM (≈ 510 µg/mL); against Escherichia coli, 130 µM (≈ 63.8 µg/mL); in the data set with Micrococcus luteus, 130 µM (≈ 63.8 µg/mL). The compound also showed a solubility at 3 h in data set [1] of 7020 to 10200 µg/mL (≈ 14.3 to 20.8 mM).

For the compound `COc1cc(/C=N/Nc2nccs2)c2c(c1OCc1ccccc1F)CN1CCc3cc4c(cc3C1C2)OCO4` (centres undefined), the MIC was 460 µM (≈ 257 µg/mL) against Bacillus subtilis; 920 µM (≈ 514 µg/mL) in the data set on Aspergillus flavus; 230 µM (≈ 128 µg/mL) in the data set with Candida albicans; 460 µM (≈ 257 µg/mL) in the data set on Pichia norvegensis; 230 µM (≈ 128 µg/mL) with Candida parapsilosis; 60 µM (≈ 33.5 µg/mL) in the data set with Staphylococcus aureus. For the same compound, the MIC against Cyberlindnera jadinii stood at 460 µM (≈ 257 µg/mL); in the data set on Pseudomonas aeruginosa, 460 µM (≈ 257 µg/mL); in the data set with Saccharomyces cerevisiae, 920 µM (≈ 514 µg/mL); against Escherichia coli, 230 µM (≈ 128 µg/mL); against Micrococcus luteus, 230 µM (≈ 128 µg/mL). In data set [1], the solubility at 3 h fell in the range of 374 to 3190 µg/mL (≈ 0.669 to 5.71 mM).

Turning to `COc1cc(/C=N/Nc2nccs2)c2c(c1OCC#N)CN1CCc3cc4c(cc3C1C2)OCO4` (centres undefined), the MIC against Bacillus subtilis came to 260 µM (≈ 127 µg/mL); in the data set on Aspergillus flavus, 1050 µM (≈ 514 µg/mL); against Candida albicans it was 70 µM (≈ 34.3 µg/mL); against Pichia norvegensis, 130 µM (≈ 63.6 µg/mL); with Candida parapsilosis, 20 µM (≈ 9.79 µg/mL); against Staphylococcus aureus it was 130 µM (≈ 63.6 µg/mL). In addition, the MIC is 520 µM (≈ 255 µg/mL) in the data set with Cyberlindnera jadinii; 260 µM (≈ 127 µg/mL) with Pseudomonas aeruginosa; 1050 µM (≈ 514 µg/mL) in the data set on Saccharomyces cerevisiae; 260 µM (≈ 127 µg/mL) against Escherichia coli; 260 µM (≈ 127 µg/mL) in the data set on Micrococcus luteus. In [1], this compound displayed a solubility at 3 h of 7020 to 10200 µg/mL (≈ 14.3 to 20.8 mM).

For `COc1cc(/C=N/Nc2nccs2)c2c(c1OCc1ccc(Cl)c(Cl)c1)CN1CCc3cc4c(cc3C1C2)OCO4` (centres undefined), the MIC against Bacillus subtilis came to 210 µM (≈ 128 µg/mL); against Aspergillus flavus, 420 µM (≈ 256 µg/mL); in the data set on Candida albicans it was 420 µM (≈ 256 µg/mL); against Pichia norvegensis, 210 µM (≈ 128 µg/mL); in the data set with Candida parapsilosis it was 110 µM (≈ 67 µg/mL); in the data set with Staphylococcus aureus it was 110 µM (≈ 67 µg/mL). The minimum inhibitory concentration (MIC) amounted to 420 µM (≈ 256 µg/mL) against Cyberlindnera jadinii; 110 µM (≈ 67 µg/mL) against Pseudomonas aeruginosa; 840 µM (≈ 512 µg/mL) against Saccharomyces cerevisiae; 110 µM (≈ 67 µg/mL) against Escherichia coli; 420 µM (≈ 256 µg/mL) with Micrococcus luteus. The solubility at 3 h in [1] lay in the range of 374 to 3190 µg/mL (≈ 0.614 to 5.23 mM).
